Laboratory results taken from ChEMBL document CHEMBL5712901, “DOT1L inhibition blocks multiple myeloma cell proliferation by suppressing IRF4-MYC signaling” (2019).
Active and inactive are the calls of the source. The calls are words filed in the database; no cut-off is given here.

What was measured:
[1] = system: RPMI-8226; experiment: Upregulation of FNBP1 gene in human RPMI-8226 cells at 1 uM for 6 days by; type: functional, cell-based; details: time 6.0 day
[2] = system: RPMI-8226; experiment: Induction of apoptosis in human RPMI-8226 cells assessed as late apoptotic cells at 1 uM for 3 days by annexin-V based propidium iodide staining based flow cytometric analysis (reference value: 2.43%); type: functional; details: time 3 day
[3] = system: RPMI-8226; experiment: Upregulation of IFITM1 gene in human RPMI-8226 cells at 1 uM for 6 days by; type: functional, cell-based; details: time 6.0 day
[4] = system: MM1.S; experiment: Induction of apoptosis in human MM1.S cells assessed as viable cells at 1 uM for 3 days by annexin-V based propidium iodide staining based flow cytometric analysis (reference value: 94.3%); type: functional; details: 72 h, time 3 day, read-out: Activity
[5] = system: RPMI-8226; experiment: Upregulation of PTGER4 gene in human RPMI-8226 cells at 1 uM for 6 days by; type: functional, cell-based; details: time 6.0 day
[6] = system: MM1.S; experiment: Upregulation of IFN in human MM1.S cells assessed as increase in ISG15 gene at 1 uM for 6 days by qRT-PCR analysis; details: time 6.0 day
[7] = system: MM1.S; experiment: Upregulation of CXCL10 gene in human MM1.S cells at 1 uM for 6 days by; type: functional, cell-based; details: time 6.0 day
Procedure, shortened: (§1)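 Human myeloma lines RPMI-8226 and MM.1S exposed to 1 μM DOT1L inhibitor, or DMSO, for 6 days. Whole-genome expression profiled on gene expression microarray.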

[8] = system: RPMI-8226; experiment: Upregulation of PYCARD gene in human RPMI-8226 cells at 1 uM for 6 days by; type: functional, cell-based; details: time 6.0 day
[9] = system: MM1.S; experiment: Upregulation of SNX10 gene in human MM1.S cells at 1 uM for 6 days by; type: functional, cell-based; details: time 6.0 day
[10] = system: MM1.S; experiment: Upregulation of PRDM8 gene in human MM1.S cells at 1 uM for 6 days by; type: functional, cell-based; details: time 6.0 day
[11] = system: MM1.S; experiment: Upregulation of IFN in human MM1.S cells assessed as increase in IFITM1 gene at 1 uM for 6 days by qRT-PCR analysis; details: time 6.0 day
[12] = system: RPMI-8226; experiment: Upregulation of COL16A1 gene in human RPMI-8226 cells at 1 uM for 6 days by; type: functional, cell-based; details: time 6.0 day; procedure, shortened: as §1
[13] = system: RPMI-8226; experiment: Upregulation of ZG16B gene in human RPMI-8226 cells at 1 uM for 6 days by; type: functional, cell-based; details: time 6.0 day
[14] = system: RPMI-8226; experiment: Upregulation of LAMB3 gene in human RPMI-8226 cells at 1 uM for 6 days by; type: functional, cell-based; details: time 6.0 day
[15] = system: RPMI-8226; experiment: Upregulation of IGFBP6 gene in human RPMI-8226 cells at 1 uM for 6 days by; type: functional, cell-based; details: time 6.0 day
[16] = system: MM1.S; experiment: Upregulation of DOT1L in human MM1.S cells by qRT-PCR analysis; type: functional, cell-based
Procedure, shortened: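 Basal DOT1L transcript in untreated myeloma cell lines measured by qRT-PCR, normalized to ACTB; mean of 3 replicates with SEM.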

[17] = system: RPMI-8226; experiment: Upregulation of ANTXR2 gene in human RPMI-8226 cells at 1 uM for 6 days by; type: functional, cell-based; details: time 6.0 day
[18] = system: MM1.S; experiment: Induction of apoptosis in human MM1.S cells assessed as viable cells at 1 uM for 6 days by annexin-V based propidium iodide staining based flow cytometric analysis (reference value: 77.4%); type: functional; details: 144 h, time 6 day, read-out: Activity
[19] = system: RPMI-8226; experiment: Upregulation of SLC9A9 gene in human RPMI-8226 cells at 1 uM for 6 days by; type: functional, cell-based; details: time 6.0 day
[20] = system: MM1.S; experiment: Upregulation of HLA-DQB1 gene in human MM1.S cells at 1 uM for 6 days by; type: functional, cell-based; details: time 6.0 day
[21] = system: RPMI-8226; experiment: Induction of apoptosis in human RPMI-8226 cells assessed as viable cells at 1 uM for 6 days by annexin-V based propidium iodide staining based flow cytometric analysis (reference value: 79.0%); type: functional; details: RPMI-8226, 144 h, time 6 day, read-out: Activity
[22] = system: MM1.S; experiment: Upregulation of NREP gene in human MM1.S cells at 1 uM for 6 days by; type: functional, cell-based; details: time 6.0 day
[23] = system: RPMI-8226; experiment: Upregulation of PPP1R1C gene in human RPMI-8226 cells at 1 uM for 6 days by; type: functional, cell-based; details: time 6.0 day
[24] = system: MM1.S; experiment: Upregulation of RORC gene in human MM1.S cells at 1 uM for 6 days by; type: functional, cell-based; details: time 6.0 day
[25] = system: MM1.S; experiment: Upregulation of RAPGEF2 gene in human MM1.S cells at 1 uM for 6 days by; type: functional, cell-based; details: time 6.0 day
[26] = system: MM1.S; experiment: Induction of apoptosis in human MM1.S cells assessed as viable cells at 1 uM for 6 days by annexin-V based propidium iodide staining based flow cytometric analysis (reference value: 80.4%); type: functional; details: 144 h, time 6 day, read-out: Activity
[27] = system: MM1.S; experiment: Antiproliferative activity against human MM1.S cells treated 3 days at 1 uM; type: functional, cell-based; details: time 3.0 day
Procedure, shortened: (§2)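 Cell lines in 6-well plates, 2 × 10^4 to 8 × 10^5 cells/well, exposed to DOT1L inhibitor at 0.25-1 μM or DMSO, with medium and drug refreshed every 3 days. Viability read with Cell Counting Kit-8 on a microplate reader. Values normalized to untreated cells; mean of 3 replications ± SEM.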

[28] = system: U-266; experiment: Antiproliferative activity against human U-266 cells treated 3 days at 1 uM; type: functional, cell-based; details: time 3.0 day; procedure, shortened: as §2
[29] = system: RPMI-8226; experiment: Induction of apoptosis in human RPMI-8226 cells assessed as viable cells at 1 uM for 3 days by annexin-V based propidium iodide staining based flow cytometric analysis (reference value: 91.2%); type: functional; details: RPMI-8226, 72 h, time 3 day, read-out: Activity
[30] = system: MM1.S; experiment: Upregulation of IQCE gene in human MM1.S cells at 1 uM for 6 days by; type: functional, cell-based; details: time 6.0 day
[31] = system: U-266; experiment: Antiproliferative activity against human U-266 cells assessed as reduction in cell viability measured at 1 uM for 18 days; type: functional, cell-based; details: time 18.0 day
[32] = system: MM1.S; experiment: Upregulation of IFN in human MM1.S cells assessed as increase in IFIT1 gene at 1 uM for 6 days by qRT-PCR analysis; details: time 6.0 day
[33] = system: MM1.S; experiment: Upregulation of CXCL12 gene in human MM1.S cells at 1 uM for 6 days by; type: functional, cell-based; details: time 6.0 day; procedure, shortened: as §1
[34] = system: RPMI-8226; experiment: Induction of apoptosis in human RPMI-8226 cells assessed as necrotic cells at 1 uM for 6 days by annexin-V based propidium iodide staining based flow cytometric analysis (reference value: 3.92%); type: functional; details: time 6 day
[35] = system: MM1.S; experiment: Induction of cell cycle arrest in human MM1.S cells assessed as increase in accumulation of cells at G1 phase at 1 uM for 6 days; type: functional, cell-based; details: time 6.0 day
Procedure, shortened: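 Flow cytometric cell cycle analysis of RPMI-8226 and MM.1S cells treated with 1 μM DOT1L inhibitor or DMSO for 6 days. Sub-G1, G0-G1 and S phase populations scored. Summary is from 3 replications, mean ± SEM.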

[36] = system: RPMI-8226; experiment: Upregulation of NXF3 gene in human RPMI-8226 cells at 1 uM for 6 days by; type: functional, cell-based; details: time 6.0 day
[37] = system: MM1.S; experiment: Upregulation of CTSH gene in human MM1.S cells at 1 uM for 6 days by; type: functional, cell-based; details: time 6.0 day; procedure, shortened: as §1
[38] = system: RPMI-8226; experiment: Upregulation of IFN in human RPMI-8226 cells assessed as increase in ISG15 gene at 1 uM for 6 days by qRT-PCR analysis; type: functional, cell-based; details: time 6.0 day
[39] = system: MM1.S; experiment: Upregulation of IFN in human MM1.S cells assessed as increase in IFI44 gene at 1 uM for 6 days by qRT-PCR analysis; details: time 6.0 day

CC(C)N(CCCNC(=O)Nc1ccc(C(C)(C)C)cc1)C[C@H]1O[C@@H](n2cc(Br)c3c(N)ncnc32)[C@H](O)[C@@H]1O was tested, and the Activity [1] was “Active”, the Activity [2] was 8.85% and the Activity [3] was “Active”. For the same compound, the viability at 1 µM [4] was 92.3%, the Activity [5] was “Active” and the Activity [6] was “Active”. For the same compound, the Activity [7] was “Active”, the Activity [8] was “Active” and the Activity [9] was “Active”. For the same compound, the Activity [10] was “Active”, the Activity [11] was “Active” and the Activity [12] was “Active”. The Activity [13] was “Active”, the Activity [14] was “Active” and the Activity [15] was “Active”. The Activity [16] was “Active”, the Activity [17] was “Active” and the viability at 1 µM [18] was 42.4%. The Activity [19] was “Active”, the Activity [20] was “Active” and the viability at 1 µM [21] was 60.9%. The Activity [22] was “Active”, the Activity [23] was “Active” and the Activity [24] was “Active”. The Activity [25] was “Active”, the viability at 1 µM [26] was 67.9% and the Activity [27] was “Active”. For the same compound, the Activity [28] was “inactive”, the viability at 1 µM [29] was 77.8% and the Activity [30] was “Active”. For the same compound, the Activity [31] was “Active”, the Activity [32] was “Active” and the Activity [33] was “Active”. The Activity [34] was 4.83%, the Activity [35] was “Active” and the Activity [36] was “Active”. The Activity [37] was “Active”.
In the case of CC(C)N(C[C@H]1O[C@@H](n2cnc3c(N)ncnc32)[C@H](O)[C@@H]1O)[C@H]1C[C@@H](CCc2nc3cc(C(C)(C)C)ccc3[nH]2)C1 [PINOMETOSTAT], the Activity [38] is reported as “Active”, the Activity [39] is reported as “Active” and the Activity [2] is reported as 9.83%. For the same compound, the viability at 1 µM [4] was 96.7%, the Activity [6] was “Active” and the Activity [11] was “Active”. The viability at 1 µM [18] was 52.8%, the viability at 1 µM [21] was 63.5% and the viability at 1 µM [26] was 67.5%. The Activity [27] was “Active”, the Activity [28] was “inactive” and the viability at 1 µM [29] was 76.6%. For the same compound, the Activity [31] was “Active”, the Activity [32] was “Active” and the Activity [34] was 3.98%. The Activity [35] was “Active”.
